{"source": "paper PMC5629133", "about": "(Drugs in R&D, 2017)", "key": {"[1]": {"molecular_target": "AGP A variant (S-disopyramide binding site) (Homo sapiens, UniProt P19652)", "settings": "among the drugs tested", "procedure,_shortened": "(§1)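 Human AGP was incubated with radiolabelled S-warfarin or [3H]S-disopyramide, with a series of unlabelled marker levels and test compound at 9.62, 19.2 and 48.1 μM, for 15 min at 37 °C. Ultrafiltration ran at 2000×g for 5 min at 37 °C, with a 30,000 MW cut-off for disopyramide. Mixture and filtrate radioactivity were counted by scintillation. Ki came from a non-linear least-squares competitive inhibition model with a constant non-specific binding term.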"}, "AGP F1/S variants": {"molecular_target": "AGP F1/S variants (Homo sapiens, UniProt P02763)", "test": "Effect of other drugs on binding of tamsulosin to human AGP", "procedure,_shortened": "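Commercial human AGP was mixed with unlabelled tamsulosin (40–500 μM solutions added), [3H]tamsulosin, and test compound at 9.62, 19.2 and 48.1 μM, then incubated for 15 min at 37 °C. Ultrafiltration used a 5000 MW cut-off at 2000×g for 5 min at 37 °C. Mixture and filtrate were counted by liquid scintillation. Ki was fitted by non-linear least squares to a competitive inhibition model with non-specific binding held constant.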"}, "AGP A variant": {"molecular_target": "AGP A variant (Homo sapiens, UniProt P19652)", "test": "Screening: S-disopyramide binding with drug at 100-fold concentration", "settings": "drug at 100-fold concentration of marker", "procedure,_shortened": "(§2)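 Radiolabelled S-disopyramide or S-warfarin binding to human AGP was measured with and without test compound at 100-fold the marker concentration. Incubation was 15 min at 37 °C, followed by ultrafiltration at 2000×g and scintillation counting. Marker binding remaining at 100-fold inhibitor was taken as non-specific. Compounds cutting specific binding by more than 70% went forward to quantitative analysis.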"}, "AGP F1/S variant mixture": {"molecular_target": "AGP F1/S variant mixture (Homo sapiens, UniProt P02763)", "test": "Screening: S-warfarin binding with drug at 100-fold concentration", "settings": "drug at 100-fold concentration of marker", "procedure,_shortened": "as §2"}, "[2]": {"molecular_target": "AGP F1/S variant mixture (S-warfarin binding site) (Homo sapiens, UniProt P02763)", "test": "Competitive inhibition of S-warfarin binding to human AGP by ultrafiltration", "settings": "among the drugs tested", "procedure,_shortened": "as §1"}, "human AGP variants": {"system": "human AGP variants", "settings": "cited from earlier work; for Binding to AGP: used as positive controls"}}, "note": "Where two headings read alike, the source gives them in different places."}
{"smiles": "CCN(CC)CCCN(c1ccccc1)C1Cc2ccccc2C1", "note": "[Aprindine]", "values": [{"measurement": "Binding affinity for the AGP A variant (S-disopyramide binding site)", "setting": "[1]", "value": "relatively high"}, {"measurement": "Effect on binding of tamsulosin", "setting": "AGP F1/S variants", "value": "significantly decreased"}]}
{"smiles": "COc1ccccc1OCCNCC(O)COc1cccc2[nH]c3ccccc3c12", "note": "(centres unmarked) [Carvedilol]", "values": [{"measurement": "Effect on binding of tamsulosin", "setting": "AGP F1/S variants", "value": "significantly decreased"}]}
{"smiles": "CC[C@H]1OC(=O)[C@H](C)[C@@H](O[C@H]2C[C@@](C)(OC)[C@@H](O)[C@H](C)O2)[C@H](C)[C@@H](O[C@@H]2O[C@H](C)C[C@H](N(C)C)[C@H]2O)[C@](C)(O)C[C@@H](C)C(=O)[C@H](C)[C@@H](O)[C@]1(C)O", "note": "[Erythromycin]", "values": [{"measurement": "Inhibition of binding of S-disopyramide", "setting": "AGP A variant", "value": "markedly inhibited"}, {"measurement": "Inhibition of binding of warfarin", "setting": "AGP F1/S variant mixture", "value": "markedly inhibited"}, {"measurement": "Effect on binding of tamsulosin", "setting": "AGP F1/S variants", "value": "significantly decreased"}]}
{"smiles": "COc1ccc(Cl)cc1C(=O)NCCc1ccc(S(=O)(=O)NC(=O)NC2CCCCC2)cc1", "note": "[Glibenclamide]", "values": [{"measurement": "Inhibition of binding of S-disopyramide", "setting": "AGP A variant", "value": "specifically inhibited"}]}
{"smiles": "CN(C)C(=O)C(CCN1CCC(O)(c2ccc(Cl)cc2)CC1)(c1ccccc1)c1ccccc1", "note": "[Loperamide]", "values": [{"measurement": "Inhibition of binding of S-disopyramide", "setting": "AGP A variant", "value": "specifically inhibited"}]}
{"smiles": "Clc1ccc(COC(Cn2ccnc2)c2ccc(Cl)cc2Cl)c(Cl)c1", "note": "(centres unmarked) [Miconazole]", "values": [{"measurement": "Inhibition of binding of S-disopyramide", "setting": "AGP A variant", "value": "markedly inhibited"}, {"measurement": "Inhibition of binding of warfarin", "setting": "AGP F1/S variant mixture", "value": "markedly inhibited"}]}
{"smiles": "COC(=O)C1=C(C)NC(C)=C(C(=O)OCCN(C)Cc2ccccc2)C1c1cccc([N+](=O)[O-])c1", "note": "(centres unmarked) [Nicardipine]", "values": [{"measurement": "Binding affinity for the AGP F1/S variant mixture (S-warfarin binding site)", "setting": "[2]", "value": "relatively high"}, {"measurement": "Inhibition of binding of S-disopyramide", "setting": "AGP A variant", "value": "markedly inhibited"}, {"measurement": "Inhibition of binding of warfarin", "setting": "AGP F1/S variant mixture", "value": "markedly inhibited"}]}
{"smiles": "C=C[C@H]1C[N@@]2CC[C@H]1C[C@H]2[C@H](O)c1ccnc2ccc(OC)cc12", "note": "[Quinine]", "values": [{"measurement": "Binding affinity for the AGP A variant (S-disopyramide binding site)", "setting": "[1]", "value": "relatively high"}, {"measurement": "Inhibition of binding of S-disopyramide", "setting": "AGP A variant", "value": "markedly inhibited"}, {"measurement": "Inhibition of binding of warfarin", "setting": "AGP F1/S variant mixture", "value": "markedly inhibited"}]}
{"smiles": "CCC(C)(C)C(=O)O[C@H]1C[C@@H](C)C=C2C=C[C@H](C)[C@H](CC[C@@H]3C[C@@H](O)CC(=O)O3)[C@H]21", "note": "[Simvastatin]", "values": [{"measurement": "Binding affinity for the AGP F1/S variant mixture (S-warfarin binding site)", "setting": "[2]", "value": "relatively high"}, {"measurement": "Inhibition of binding of S-disopyramide", "setting": "AGP A variant", "value": "markedly inhibited"}, {"measurement": "Inhibition of binding of warfarin", "setting": "AGP F1/S variant mixture", "value": "markedly inhibited"}]}
{"smiles": "CSc1ccc2c(c1)N(CCC1CCCCN1C)c1ccccc1S2", "note": "(centres unmarked) [Thioridazine]", "values": [{"measurement": "Binding affinity for the AGP A variant (S-disopyramide binding site)", "setting": "[1]", "value": "relatively high"}, {"measurement": "Binding affinity for the AGP F1/S variant mixture (S-warfarin binding site)", "setting": "[2]", "value": "relatively high"}, {"measurement": "Inhibition of binding of S-disopyramide", "setting": "AGP A variant", "value": "markedly inhibited"}, {"measurement": "Inhibition of binding of warfarin", "setting": "AGP F1/S variant mixture", "value": "markedly inhibited"}, {"measurement": "Effect on binding of tamsulosin", "setting": "AGP F1/S variants", "value": "significantly decreased"}, {"measurement": "Binding to AGP", "setting": "human AGP variants", "value": "bind strongly to AGP"}]}
{"smiles": "CN(C)CCC=C1c2ccccc2CCc2ccccc21", "note": "[amitriptyline]", "values": [{"measurement": "Inhibition of binding of S-disopyramide", "setting": "AGP A variant", "value": "specifically inhibited"}, {"measurement": "Binding to AGP", "setting": "human AGP variants", "value": "bind strongly to AGP"}]}
{"smiles": "CN(C)CCCN1c2ccccc2Sc2ccc(Cl)cc21", "note": "[chlorpromazine]", "values": [{"measurement": "AGP variant to which the drug binds", "setting": "human AGP variants; separate AGP variants", "value": "to both variants"}]}
{"smiles": "COc1ccc([C@@H]2Sc3ccccc3N(CCN(C)C)C(=O)[C@@H]2OC(C)=O)cc1", "note": "[diltiazem]", "values": [{"measurement": "Inhibition of binding of S-disopyramide", "setting": "AGP A variant", "value": "specifically inhibited"}]}
{"smiles": "CC(C)N(CCC(C(N)=O)(c1ccccc1)c1ccccn1)C(C)C", "note": "(centres unmarked) [disopyramide]", "values": [{"measurement": "AGP variant to which the drug binds", "setting": "human AGP variants; separate AGP variants", "value": "bind specifically to the A variant"}]}
{"smiles": "CN(C)CCCN1c2ccccc2CCc2ccccc21", "note": "[imipramine]", "values": [{"measurement": "AGP variant to which the drug binds", "setting": "human AGP variants; separate AGP variants", "value": "bind specifically to the A variant"}, {"measurement": "Binding to AGP", "setting": "human AGP variants", "value": "bind strongly to AGP"}]}
{"smiles": "CC(C)NCC(O)COc1cccc2ccccc12", "note": "(centres unmarked) [propranolol]", "values": [{"measurement": "Inhibition of binding of S-disopyramide", "setting": "AGP A variant", "value": "markedly inhibited"}, {"measurement": "Inhibition of binding of warfarin", "setting": "AGP F1/S variant mixture", "value": "markedly inhibited"}]}
{"smiles": "CC/C(=C(\\c1ccccc1)c1ccc(OCCN(C)C)cc1)c1ccccc1", "note": "[tamoxifen]", "values": [{"measurement": "Inhibition of binding of S-disopyramide", "setting": "AGP A variant", "value": "specifically inhibited"}, {"measurement": "Binding to AGP", "setting": "human AGP variants", "value": "bind strongly to AGP"}]}
{"smiles": "CCOc1ccccc1OCCN[C@H](C)Cc1ccc(OC)c(S(N)(=O)=O)c1", "note": "[tamsulosin]", "values": [{"measurement": "Binding affinity for the AGP F1/S variant mixture (S-warfarin binding site)", "setting": "[2]", "value": "relatively high"}, {"measurement": "Inhibition of binding of warfarin", "setting": "AGP F1/S variant mixture", "value": "specifically inhibited"}, {"measurement": "AGP variant to which the drug binds", "setting": "human AGP variants", "value": "binds specifically to the F1/S variants"}]}
{"smiles": "CC(=O)CC(c1ccccc1)c1c(O)c2ccccc2oc1=O", "note": "(centres unmarked) [warfarin]", "values": [{"measurement": "Effect on binding of tamsulosin", "setting": "AGP F1/S variants", "value": "significantly decreased"}, {"measurement": "AGP variant to which the drug binds", "setting": "human AGP variants; separate AGP variants", "value": "to an F1/S variant mixture"}]}
